The results in this text go back to ChEMBL document CHEMBL1132150, “Synthesis and evaluation of 3-trifluoromethyl-7-substituted-1,2,3, 4-tetrahydroisoquinolines as selective inhibitors of phenylethanolamine N-methyltransferase versus the alpha(2)-adrenoceptor” (J Med Chem, 1999).

The nature of assay [1]: Selectivity determined by Ki of alpha 2 receptor / Ki of PNMT.
Assay [2] has as its target T1, Adrenergic receptor alpha-2 (Rattus norvegicus, UniProt P22086+P19328+P22909).
T1 sequence (P22086 whole entry): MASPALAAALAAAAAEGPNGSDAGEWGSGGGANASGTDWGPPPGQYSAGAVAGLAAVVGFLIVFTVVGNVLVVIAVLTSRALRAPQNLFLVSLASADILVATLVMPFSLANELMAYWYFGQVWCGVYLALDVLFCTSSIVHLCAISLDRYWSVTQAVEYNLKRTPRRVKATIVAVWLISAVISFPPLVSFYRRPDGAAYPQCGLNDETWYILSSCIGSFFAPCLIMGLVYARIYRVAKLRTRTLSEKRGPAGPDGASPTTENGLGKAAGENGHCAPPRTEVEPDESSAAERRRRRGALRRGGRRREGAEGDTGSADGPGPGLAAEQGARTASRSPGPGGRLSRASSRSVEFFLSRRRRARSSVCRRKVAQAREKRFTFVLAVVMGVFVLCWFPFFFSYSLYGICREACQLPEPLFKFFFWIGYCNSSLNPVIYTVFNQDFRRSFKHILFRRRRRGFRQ
T1 sequence (P19328 whole entry): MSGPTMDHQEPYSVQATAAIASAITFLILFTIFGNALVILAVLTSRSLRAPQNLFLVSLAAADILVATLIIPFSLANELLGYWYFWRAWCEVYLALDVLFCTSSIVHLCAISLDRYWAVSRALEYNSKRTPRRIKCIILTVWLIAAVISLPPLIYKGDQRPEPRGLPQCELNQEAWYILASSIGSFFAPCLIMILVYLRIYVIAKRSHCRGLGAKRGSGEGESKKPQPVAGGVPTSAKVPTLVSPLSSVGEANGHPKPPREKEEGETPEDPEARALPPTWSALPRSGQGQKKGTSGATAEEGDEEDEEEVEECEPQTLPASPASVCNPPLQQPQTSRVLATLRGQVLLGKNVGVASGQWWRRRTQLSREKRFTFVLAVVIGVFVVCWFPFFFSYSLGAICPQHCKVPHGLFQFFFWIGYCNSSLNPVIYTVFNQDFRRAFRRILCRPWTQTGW
T1 sequence (P22909 whole entry): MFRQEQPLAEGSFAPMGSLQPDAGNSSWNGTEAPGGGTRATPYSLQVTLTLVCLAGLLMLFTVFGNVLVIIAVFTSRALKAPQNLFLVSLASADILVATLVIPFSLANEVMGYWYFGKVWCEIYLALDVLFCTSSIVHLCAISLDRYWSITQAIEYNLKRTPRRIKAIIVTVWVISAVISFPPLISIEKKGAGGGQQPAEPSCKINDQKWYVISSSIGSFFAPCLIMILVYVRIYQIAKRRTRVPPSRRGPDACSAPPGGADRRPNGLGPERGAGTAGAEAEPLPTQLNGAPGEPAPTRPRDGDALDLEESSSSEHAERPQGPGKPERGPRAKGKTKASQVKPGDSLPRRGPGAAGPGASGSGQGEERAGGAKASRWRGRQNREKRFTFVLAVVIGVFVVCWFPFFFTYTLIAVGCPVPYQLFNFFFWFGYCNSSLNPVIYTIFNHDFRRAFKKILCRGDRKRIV
Nature of the assay: The compound was tested in vitro for binding affinity against Alpha-2 adrenergic receptor using [3H]clonidine. It counts as protein assay. In short, it runs like this: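 Rat cortex membranes from male Sprague–Dawley rats, homogenized in ice-cold 50 mM Tris/HCl (pH 7.7 at 25 °C), washed by three 50000g spins. [³H]clonidine final 2.0 nM, varying inhibitor levels, 25 °C for 30 min. Filtration and scintillation counting. Nonspecific binding with 2 μM phentolamine. IC50 by log–probit analysis, Ki = IC50/(1 + [clonidine]/KD). Tested as HCl or HBr salts.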

Assay [3] has as its target T2, Phenylethanolamine N-methyltransferase (Bos taurus, UniProt P10938).
T2 sequence (P10938 whole entry): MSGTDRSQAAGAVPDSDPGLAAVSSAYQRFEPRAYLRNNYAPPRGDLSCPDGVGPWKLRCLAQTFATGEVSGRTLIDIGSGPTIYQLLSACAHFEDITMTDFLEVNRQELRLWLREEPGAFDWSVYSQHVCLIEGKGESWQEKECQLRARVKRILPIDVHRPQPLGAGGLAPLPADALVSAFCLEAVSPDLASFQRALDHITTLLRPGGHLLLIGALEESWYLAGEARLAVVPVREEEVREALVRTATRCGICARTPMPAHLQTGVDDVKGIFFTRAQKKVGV
In words: Inhibition of PNMT (Phenylethanolamine N-Methyltransferase) in vitro. In outline: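 Bovine adrenal PNMT, prepared through the isoelectric precipitation step, assayed radiochemically with phenylethanolamine as the variable substrate and [3H]AdoMet as methyl donor in phosphate buffer pH 8.0. Incubation was 30 min at 37 °C, quenched with borate pH 10, and product was extracted into toluene/isoamyl alcohol and counted. Three inhibitor concentrations spanning 5-fold were run in duplicate, and Ki came from a hyperbolic fit.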

Assay [4] concerns the target T1, Adrenergic receptor alpha-2. In words: Compound was tested in vitro for binding affinity against Alpha-2 adrenergic receptor using [3H]clonidine. It counts as protein assay. In short, it runs like this: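 Rat (male Sprague–Dawley) cortex membranes, washed three times by centrifugation in 50 mM Tris/HCl pH 7.7, incubated 30 min at 25 °C with 2.0 nM [3H]clonidine and varied inhibitor concentrations. Bound ligand was collected by vacuum filtration and counted. Nonspecific binding was defined with 2 μM phentolamine. IC50 came from log–probit analysis, and Ki = IC50/(1+[clonidine]/KD).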

The target is the same in assay [5]. Nature of the assay: The compound was tested in vitro for binding affinity against Alpha-2 adrenergic receptor using [3H]clonidine, A precipitate was noted at 1000 uM. It counts as protein assay.

`NS(=O)(=O)c1ccc2c(c1)CNC(CO)C2` (stereo not drawn) yielded a Selectivity in assay [1] of 4100. Besides, the Ki (commonly the dissociation constant of the complex between target and ligand, obtained from inhibition or displacement) in assay [2] (read-out: Ki) turned out to be 1400 µM.
With `CS(=O)(=O)c1ccc2c(c1)CNC(C(F)(F)F)C2` (stereo not drawn), in assay [1], the Selectivity amounted to 110. This compound gave a Ki in assay [3] of 36 µM.
On the same counts, the results for `Clc1ccc2c(c1Cl)CNCC2` are 0.095 and 0.22 µM.
For the compound `c1ccc2c(c1)CCNC2`, the Selectivity in assay [1] amounted to 0.035.
Regarding `OCC1Cc2ccccc2CN1` (stereo not drawn), the Selectivity in assay [1] was found to be 6. In addition, the Ki in assay [4] (read-out: Ki) worked out at 6.6 µM.
On to `FC(F)(F)C1Cc2ccc(Br)cc2CN1` (stereo not drawn), for which, in assay [1], the Selectivity was above 1900. In addition, in assay [5], the Ki is above 1000 µM.
`O=[N+]([O-])c1ccc2c(c1)CNC(C(F)(F)F)C2` (stereo not drawn) yielded a Selectivity in assay [1] of 700. Moreover, the figures for the Ki in assay [4] and in assay [3] were 1400 µM and 2 µM, respectively.
In turn, `COCC1Cc2ccccc2CN1` (stereo not drawn) showed a Selectivity in assay [1] of 0.3. The Ki in assay [4] (read-out: Ki) came out at 2.8 µM.
In assay [1], `COc1ccc2c3c([nH]c2c1)C=NCC3` [CGS-19281A] showed a Selectivity of 4.4. The Ki in assay [2] is 12 µM; in assay [3], 2.7 µM.
`CC1Cc2ccccc2CN1` (stereo not drawn): the Selectivity in assay [1] stood at 0.36.
Same read-out and setting: to `N#Cc1ccc2c(c1)CNC(C(F)(F)F)C2` (stereo not drawn) belongs 220.
As for `Clc1ccc2c(c1Cl)CNCCC2`, the Ki in assay [2] stood at 4.5 µM.
In the case of `CCC1Cc2ccccc2CN1` (stereo not drawn), the Selectivity in assay [1] came to 0.028. In assay [2], this compound showed a Ki of 0.67 µM.
In the case of `CS(=O)(=O)c1ccc2c(c1)CNC(CO)C2` (stereo not drawn), in assay [1], the Selectivity was found to be 1000. For the same compound, the inhibition constant (Ki) in assay [4] (read-out: Ki) is 660 µM.
In assay [1], `FC(F)(F)C1Cc2ccccc2CN1` (stereo not drawn) showed a Selectivity of 27. The compound further came in with a Ki in assay [3] of 15 µM.
